Results: ChEMBL document CHEMBL4725242, “Discovery of GS-9688 (Selgantolimod) as a Potent and Selective Oral Toll-Like Receptor 8 Agonist for the Treatment of Chronic Hepatitis B” (J Med Chem, 2020)

Key:
Toll-like receptor 7 = target: T1, Toll-like receptor 7 (Homo sapiens, UniProt Q9NYK1); assay: Agonist activity at TLR7 in human cryopreserved PBMC assessed as induction of IFNalpha production measured after 24 hrs
T1 sequence (Q9NYK1 whole entry): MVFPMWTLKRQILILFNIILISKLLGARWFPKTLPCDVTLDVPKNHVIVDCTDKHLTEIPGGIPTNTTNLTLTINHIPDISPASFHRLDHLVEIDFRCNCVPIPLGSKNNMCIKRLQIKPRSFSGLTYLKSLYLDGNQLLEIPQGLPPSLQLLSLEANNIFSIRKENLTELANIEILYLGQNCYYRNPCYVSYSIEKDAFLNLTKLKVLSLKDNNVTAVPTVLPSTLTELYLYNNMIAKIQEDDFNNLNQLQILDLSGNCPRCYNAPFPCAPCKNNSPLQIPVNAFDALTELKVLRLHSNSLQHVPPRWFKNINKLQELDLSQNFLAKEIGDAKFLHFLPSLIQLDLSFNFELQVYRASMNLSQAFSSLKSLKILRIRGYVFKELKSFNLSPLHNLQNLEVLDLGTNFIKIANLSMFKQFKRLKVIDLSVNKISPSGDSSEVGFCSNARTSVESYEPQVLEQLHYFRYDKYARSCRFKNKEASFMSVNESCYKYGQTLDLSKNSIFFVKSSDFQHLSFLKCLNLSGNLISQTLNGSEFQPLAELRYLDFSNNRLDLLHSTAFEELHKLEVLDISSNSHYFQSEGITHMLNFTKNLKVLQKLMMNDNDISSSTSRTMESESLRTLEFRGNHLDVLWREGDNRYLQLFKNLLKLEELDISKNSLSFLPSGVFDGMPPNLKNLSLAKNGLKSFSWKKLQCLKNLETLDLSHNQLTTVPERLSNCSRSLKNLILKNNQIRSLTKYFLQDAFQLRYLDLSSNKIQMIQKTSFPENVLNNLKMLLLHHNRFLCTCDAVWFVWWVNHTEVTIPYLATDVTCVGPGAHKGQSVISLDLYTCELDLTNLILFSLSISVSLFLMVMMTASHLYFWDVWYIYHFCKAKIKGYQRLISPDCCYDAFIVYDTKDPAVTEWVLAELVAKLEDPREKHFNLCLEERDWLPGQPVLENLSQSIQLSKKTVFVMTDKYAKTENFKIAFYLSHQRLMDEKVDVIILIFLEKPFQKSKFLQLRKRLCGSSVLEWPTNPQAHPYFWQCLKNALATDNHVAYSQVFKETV
How it was run: (§1)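 Cryopreserved healthy-donor human PBMC, recovered 2 h at 37°C/5% CO2, then 100k cells/well in RPMI/10% FBS exposed 24 h at 37°C to a 10-point half-log dilution series (0.5% final DMSO). Supernatant IFNα-2a quantified by MSD electrochemiluminescence immunoassay. For the ratio, divided by the IL-12p40 EC50 from the same PBMC screen.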

Toll-like receptor 8 = target: T2, Toll-like receptor 8 (Homo sapiens, UniProt Q9NR97); assay: Agonist activity at TLR8 in human cryopreserved PBMC assessed as induction of IL-12p40 production measured after 24 hrs
T2 sequence (Q9NR97 whole entry): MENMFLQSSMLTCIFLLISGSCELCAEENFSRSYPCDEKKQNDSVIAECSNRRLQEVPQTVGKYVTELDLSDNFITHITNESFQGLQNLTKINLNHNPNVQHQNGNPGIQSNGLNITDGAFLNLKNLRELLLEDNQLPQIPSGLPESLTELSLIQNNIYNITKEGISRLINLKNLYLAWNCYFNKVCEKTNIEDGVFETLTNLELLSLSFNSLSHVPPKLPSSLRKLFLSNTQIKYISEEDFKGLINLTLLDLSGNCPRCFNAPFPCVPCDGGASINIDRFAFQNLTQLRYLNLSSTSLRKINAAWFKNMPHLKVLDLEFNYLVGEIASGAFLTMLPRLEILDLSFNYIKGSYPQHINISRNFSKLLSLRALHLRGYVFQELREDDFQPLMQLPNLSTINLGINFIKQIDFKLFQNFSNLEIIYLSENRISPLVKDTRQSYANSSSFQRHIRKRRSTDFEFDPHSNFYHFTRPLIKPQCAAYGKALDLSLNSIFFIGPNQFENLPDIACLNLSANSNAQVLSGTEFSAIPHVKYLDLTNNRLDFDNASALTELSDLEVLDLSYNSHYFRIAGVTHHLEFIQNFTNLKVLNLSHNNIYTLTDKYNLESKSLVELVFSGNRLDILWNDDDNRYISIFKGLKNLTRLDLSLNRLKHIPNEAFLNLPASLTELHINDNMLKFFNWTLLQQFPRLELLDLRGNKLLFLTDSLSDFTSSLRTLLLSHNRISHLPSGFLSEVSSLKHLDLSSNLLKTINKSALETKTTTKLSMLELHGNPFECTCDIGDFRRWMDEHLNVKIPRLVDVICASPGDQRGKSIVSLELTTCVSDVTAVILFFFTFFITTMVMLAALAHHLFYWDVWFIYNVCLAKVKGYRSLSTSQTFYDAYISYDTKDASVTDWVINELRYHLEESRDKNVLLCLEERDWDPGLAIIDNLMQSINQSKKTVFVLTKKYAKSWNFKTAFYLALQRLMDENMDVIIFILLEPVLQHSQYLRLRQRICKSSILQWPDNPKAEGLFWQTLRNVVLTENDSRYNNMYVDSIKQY

[1] = Cytotoxicity against human MT4 cells assessed as reduction in cell viability measured after 4 to 5 days by celltiter-glo assay; assay type: cell-based; conditions: time 4-5 day
[2] = Selectivity index, ratio of CC50 for human MT4 cells to EC50 for TLR8 in human cryopreserved PBMC assessed as induction of IL-12p40 production
[3] = Dissociation constant, pKa of the compound; assay type: physicochemical
Homo sapiens = organism: Homo sapiens; assay: Selectivity ratio of EC50 for TLR7 in human cryopreserved PBMC assessed as induction of IFNalpha production to EC50 for TLR8 in human cryopreserved PBMC assessed as induction of IL-12p40 production
How it was run: as §1, with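 “immunoassay. Normalized to 10 µM GS-9620 positive and DMSO negative controls; EC50 from 4-parameter logistic fit.” for “immunoassay.”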

[4] = Apparent permeability across apical to basolateral side in human Caco2 cells measured after 1 to 2 hrs by LC-MS/MS analysis; conditions: Caco-2
[5] = Apparent permeability across basolateral to apical side in human Caco2 cells measured after 1 to 2 hrs by LC-MS/MS analysis; conditions: Caco-2
[6] = Clearance in rat hepatic microsomes at 2 uM measured up to 60 mins in presence of NADPH generating system by LC-MS/MS analysis; assay type: ADME, Microsome; conditions: liver microsomes
[7] = Clearance in dog hepatic microsomes at 2 uM measured up to 60 mins in presence of NADPH generating system by LC-MS/MS analysis; assay type: ADME, Canis lupus familiaris, Microsome; conditions: liver microsomes
[8] = Clearance in cynomolgus monkey hepatic microsomes at 2 uM measured up to 60 mins in presence of NADPH generating system by LC-MS/MS analysis; assay type: ADME, Macaca fascicularis, Microsome; conditions: liver microsomes
[9] = Clearance in human hepatic microsomes at 2 uM measured up to 60 mins in presence of NADPH generating system by LC-MS/MS analysis; assay type: ADME, Microsome; conditions: liver microsomes
[10] = Drug metabolism in human hepatocytes assessed as core oxidation; assay type: ADME, cell-based, Hepatocyte

**Q.** For `CCCC[C@H](CO)Nc1cc(N)nc2ccccc12`, which EC50 (Toll-like receptor 7) is on record?
**A.** Its EC50 is greater than 50 µM.

**Q.** And the EC50 (Toll-like receptor 8)?
**A.** The EC50 was greater than 50 µM.

**Q.** Which EC50 (Toll-like receptor 7) does the source give for `CCCCCC[C@](C)(CO)Nc1nc(N)nc2cccnc12` here?
**A.** The EC50 was greater than 50 µM.

**Q.** And the CC50 [1]?
**A.** The CC50 was 3.6 µM.

**Q.** And the “Ratio CC50/EC50” value [2]?
**A.** Its value is 0.4.

**Q.** What about the EC50 (Toll-like receptor 8) of the same molecule?
**A.** The EC50 was 10 µM.

**Q.** Which results are given for `CCCC[C@@](C)(CO)Nc1nc(N)nc2cc(F)cnc12`?
**A.** EC50 (Toll-like receptor 7): > 50 µM; CC50 [1]: 0.79 µM; Ratio CC50/EC50 [2]: 0.2; EC50 (Toll-like receptor 8): 3.3 µM

**Q.** For `CCCC[C@H](CO)Nc1nc(N)nc2ccccc12`, which EC50 (Toll-like receptor 7) is on record?
**A.** The EC50 was greater than 50 µM.

**Q.** And the pKa [3]?
**A.** Its pKa is 8.2.

**Q.** And the EC50 (Toll-like receptor 8)?
**A.** The EC50 was 1.84 µM.

**Q.** Which results are given for `CCCC[C@](C)(CO[C@@H]1O[C@H](C(=O)O)[C@@H](O)[C@H](O)[C@H]1O)Nc1nc(N)nc2cc(F)cnc12`?
**A.** EC50 (Toll-like receptor 7): > 50 µM; CC50 [1]: > 50 µM; EC50 (Toll-like receptor 8): > 50 µM

**Q.** With `CCCCNc1nc(N)nc2cccnc12` as the molecule, how does the EC50 (Toll-like receptor 7) read?
**A.** The EC50 was 2.2 µM.

**Q.** What about the EC50 (Toll-like receptor 8) of the same molecule?
**A.** Its EC50 is 1.9 µM.

**Q.** What does the source list for `CCCC[C@@H](Nc1nc(N)nc2cccnc12)C(=O)O`?
**A.** EC50 (Toll-like receptor 7): > 50 µM; EC50 (Toll-like receptor 8): > 50 µM

**Q.** With `CCCC[C@H](CCO)Nc1nc(N)nc2cccnc12` as the molecule, how does the EC50 (Toll-like receptor 7) read?
**A.** Its EC50 is greater than 50 µM.

**Q.** And the EC50 (Toll-like receptor 8)?
**A.** The EC50 was 4.3 µM.

**Q.** With `CCCCOc1nc(N)nc2cccnc12` as the molecule, how does the EC50 (Toll-like receptor 7) read?
**A.** Its EC50 is greater than 50 µM.

**Q.** What about the EC50 (Toll-like receptor 8) of the same molecule?
**A.** Its EC50 is greater than 50 µM.

**Q.** With `CCCC[C@](C)(CO)Nc1nc(N)nc2cc(C)cnc12` as the molecule, how does the EC50 (Toll-like receptor 7) read?
**A.** Its EC50 is greater than 50 µM.

**Q.** What about the pKa [3] of the same molecule?
**A.** The pKa was 7.1.

**Q.** And the Ratio EC50 (Homo sapiens)?
**A.** Its Ratio EC50 is greater than 185.

**Q.** And the CC50 [1]?
**A.** The CC50 was 23 µM.

**Q.** And the “Ratio CC50/EC50” value [2]?
**A.** Its value is 144.

**Q.** And the Papp A→B [4]?
**A.** Its Papp A→B is 31 ×10⁻⁶ cm/s.

**Q.** What about the Papp B→A [5] of the same molecule?
**A.** Its Papp B→A is 29 ×10⁻⁶ cm/s.

**Q.** And the CLhep predicted at 2 µM [6]?
**A.** The CLhep predicted at 2 µM was 63.3 mL/min/kg.

**Q.** What about the CLhep predicted at 2 µM [7] of the same molecule?
**A.** The CLhep predicted at 2 µM was 18.3 mL/min/kg.

**Q.** What about the CLhep predicted at 2 µM [8] of the same molecule?
**A.** Its CLhep predicted at 2 µM is 25 mL/min/kg.

**Q.** And the CLhep predicted at 2 µM [9]?
**A.** The CLhep predicted at 2 µM was 8.33 mL/min/kg.

**Q.** And the EC50 (Toll-like receptor 8)?
**A.** The EC50 was 0.16 µM.

**Q.** What does the source list for `CCC[C@@H](CO)Nc1nc(N)nc2cccnc12`?
**A.** EC50 (Toll-like receptor 7): 2 µM; EC50 (Toll-like receptor 8): 0.43 µM

**Q.** What does the source list for `C[C@](CO)(CCCCO)Nc1nc(N)nc2cc(F)cnc12`?
**A.** EC50 (Toll-like receptor 7): > 50 µM; CC50 [1]: > 50 µM; EC50 (Toll-like receptor 8): > 50 µM

**Q.** With `CCCC(C)Nc1nc(N)nc2cccnc12` (configuration not stated) as the molecule, how does the EC50 (Toll-like receptor 7) read?
**A.** Its EC50 is 5.1 µM.

**Q.** What about the EC50 (Toll-like receptor 8) of the same molecule?
**A.** Its EC50 is 3.1 µM.

**Q.** Which EC50 (Toll-like receptor 7) does the source give for `CCCC[C@@](C)(Nc1nc(N)nc2cc(F)cnc12)C(=O)O` here?
**A.** Its EC50 is greater than 50 µM.

**Q.** What about the CC50 [1] of the same molecule?
**A.** Its CC50 is greater than 50 µM.

**Q.** What about the EC50 (Toll-like receptor 8) of the same molecule?
**A.** The EC50 was greater than 50 µM.

**Q.** For `CCCC[C@@](C)(CO)Nc1nc(N)nc2cccnc12`, which EC50 (Toll-like receptor 7) is on record?
**A.** The EC50 was 7.9 µM.

**Q.** And the CC50 [1]?
**A.** Its CC50 is 26 µM.

**Q.** And the “Ratio CC50/EC50” value [2]?
**A.** Its value is 11.

**Q.** What about the Papp A→B [4] of the same molecule?
**A.** Its Papp A→B is 32 ×10⁻⁶ cm/s.

**Q.** What about the Papp B→A [5] of the same molecule?
**A.** The Papp B→A was 31 ×10⁻⁶ cm/s.

**Q.** And the CLhep predicted at 2 µM [6]?
**A.** Its CLhep predicted at 2 µM is 58.3 mL/min/kg.

**Q.** And the CLhep predicted at 2 µM [7]?
**A.** Its CLhep predicted at 2 µM is 25 mL/min/kg.

**Q.** What about the CLhep predicted at 2 µM [8] of the same molecule?
**A.** The CLhep predicted at 2 µM was 23.3 mL/min/kg.

**Q.** And the CLhep predicted at 2 µM [9]?
**A.** The CLhep predicted at 2 µM was 13.3 mL/min/kg.

**Q.** And the Drug metabolism [10]?
**A.** The Drug metabolism was “Metabolite_Detected”.

**Q.** And the EC50 (Toll-like receptor 8)?
**A.** Its EC50 is 2.4 µM.
